Shown are actives, neighbours in structure and some others; about 3.5% of the full set was active somewhere.
RGS4 pot = RGS4 potentiation or activation; HEK293 M3R/inducible RGS4, carbachol calcium flux Fluo4; stronger effect = lower value; B-score at 10 µM; 310,000 tested, 0.92% active; AID 463111;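 active means B-score of the integrated calcium signal more than 4 SD below the library mean, with starting fluorescence not abnormally high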;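 further: negative B-score means reduced calcium response which marks RGS4 activation or potentiation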
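Also added: carbachol at ECmax as muscarinic agonist stimulus; Assay system: HEK293 cells with stable M3R and inducible RGS4; Timing: overnight RGS4 induction, 30 min dye load 37 °C, 20 min compound RT; Measured by: Fluo4-AM (2 µM) calcium-flux fluorescence, kinetic read.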
RGS4 block = human RGS4 inhibition; 310,000 tested, 0.45% active; P49798; HEK293 M3R/RGS4 inducible, Fluo-4 calcium flux; stronger effect = higher value; triggered by carbachol at its EC20; B-score at 10 µM;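 active means B-score, a plate-corrected calcium signal, over three deviations above library mean, with baseline fluorescence within five deviations of library mean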;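 further: RGS4 expression induced by doxycycline in cells with stable M3 receptor; B-score is computed from the integrated fluorescence ratio over baseline after carbachol; higher B-score means a larger calcium signal and so more RGS4 inhibition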
Target sequence (P49798 whole entry, looked up): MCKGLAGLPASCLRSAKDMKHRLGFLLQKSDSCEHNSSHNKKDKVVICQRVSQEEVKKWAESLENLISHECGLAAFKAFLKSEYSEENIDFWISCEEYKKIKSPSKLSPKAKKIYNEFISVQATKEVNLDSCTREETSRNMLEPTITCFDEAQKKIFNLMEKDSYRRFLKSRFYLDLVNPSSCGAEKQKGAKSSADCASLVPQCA
MrgX1 agonist = human MrgX1 receptor agonism, primary screen. Q96LB2. 310,000 tested, 0.44% active. MrgX1-HEK293 cells, Fluo-4 calcium fluorescence, agonist mode; stronger effect = higher value. B-score at 10 µM;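 active means calcium response B-score plate-corrected fluorescence ratio at least 3 library SD, with starting fluorescence B-score inside 5 SD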
Target sequence (Q96LB2 whole entry, looked up): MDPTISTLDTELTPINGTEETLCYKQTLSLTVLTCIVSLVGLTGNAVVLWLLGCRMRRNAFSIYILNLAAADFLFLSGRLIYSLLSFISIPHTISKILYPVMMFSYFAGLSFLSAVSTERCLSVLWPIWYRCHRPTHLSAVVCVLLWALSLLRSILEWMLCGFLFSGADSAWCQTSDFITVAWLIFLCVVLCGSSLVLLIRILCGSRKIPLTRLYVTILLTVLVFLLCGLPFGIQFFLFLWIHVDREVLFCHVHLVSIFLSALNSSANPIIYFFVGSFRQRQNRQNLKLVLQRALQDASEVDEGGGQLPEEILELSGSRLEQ
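Test system: HEK293 cells stably expressing human MrgX1 receptor; amount: 15,000 cells per well; doses: compound delivered in addition one of three; times: overnight plating before 1 h dye loading; detection: Fluo-4 NW calcium-flux fluorescence, kinetic read; read-out basis: B-scored fluorescence response ratio; controls: positive and negative controls per plate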
MrgX1 antag = human MrgX1 receptor antagonism, primary screen | MRGX1-HEK293 calcium flux, Fluo-4, BAM8-22 antagonism; stronger effect = lower value | B-score at 10 µM | 310,000 tested, 1.3% active | AID 588676;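 active means calcium-response B-score plate-corrected more than 3 library SD below zero, starting fluorescence within 5 deviations, no agonist response on first addition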;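 further: peak minus trough fluorescence over baseline after final BAM8-22 challenge near maximal dose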
MrgX1 PAM = human MrgX1 positive allosteric modulation, primary screen | 310,000 tested, 0.63% active | Q96LB2 | B-score at 10 µM | MrgX1-HEK293, Fluo-4 calcium flux, FDSS; stronger effect = higher value;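 active means plate-corrected calcium response at least 3 library SD above typical, normal starting fluorescence, not activating the receptor alone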;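 further: compound read alongside a low EC10 to EC30 dose of BAM8-22 agonist; peak minus trough fluorescence over baseline measured at the second addition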
RGS4 activ val = confirmation of RGS4 activators. shares compounds with RGS4 pot. HEK293 M3R/RGS4 inducible, carbachol calcium flux Fluo4. inhibition, % at 10 µM. 1,100 tested, 89% active;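 active means inhibition above 3 SD of the buffer control wells, cut at about 41% in these data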;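 further: signal is the integrated peak-minus-minimum Fluo4 fluorescence over baseline ratio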
M3R Ca counter = RGS4 activator counter-screen hit in non-induced cells | shares compounds with RGS4 pot | HEK293 M3R non-induced RGS4, Fluo4 calcium flux; after carbachol challenge at its EC90 | 1,100 tested, 82% active | inhibition, % at 10 µM | AID 602283;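 active means inhibition exceeding 3 SD of buffer-only control wells, cut at about 26% in these data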;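 further: percent drop in integrated peak-minus-baseline over baseline Fluo4 ratio after carbachol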
Starred values were filed as active, the others as inactive; i = inactive; / = no result given.

SMILES | RGS4 pot | RGS4 block | MrgX1 agonist | MrgX1 antag | MrgX1 PAM | RGS4 activ val | M3R Ca counter
Cc1nc(N2CCN(Cc3ccccc3)CC2)nc2c1C(=O)CC(c1ccco1)C2 (configuration not stated) | -8.44* | i | i | i | i | 0.0 | 0.0
O=C(CSc1nnc(CNC(=O)c2ccc(F)cc2)o1)Nc1ccc2c(c1)OCCO2 | i | i | i | i | i | / | /
CN1CCCC(C#CC(O)(c2ccccc2)c2ccccc2)C1 (configuration not stated) | -10.9* | i | i | i | i | 94.0* | 92.3*
CC(=O)N1CCc2cc(S(=O)(=O)NC(CC(C)C)C(=O)N3CCCC3)ccc21 (configuration not stated) | i | i | i | i | i | / | /
Cc1cccc(N2CCN(C(=O)CSc3nc4ccccc4nc3N3CC(C)OC(C)C3)CC2)c1C (configuration not stated) | -8.09* | i | i | i | i | 85.0* | 83.8*
COc1cccc(OC)c1OCCNCC1CSc2ccccc2O1 (configuration not stated) | -8.09* | i | i | i | i | 0.0 | 0.0
CC(=O)N1CC(C)Sc2ccc(S(=O)(=O)NC(C)c3ccccc3)cc21 (configuration not stated) | i | i | i | i | i | / | /
COc1ccc(/C(C)=N/NC(=O)CNC(=O)C(c2ccccc2)c2ccccc2)c(OC)c1 | i | i | i | i | i | / | /
CC(=O)Nc1cccc(NC(=O)c2cc(-c3cccnc3)nc3ccc(Cl)cc23)c1 | -8.63* | i | i | i | i | 46.0* | 0.0
COC(=O)c1ccc(CC(=O)c2nc3ccccc3s2)cc1 | i | i | i | i | i | / | /
COc1ccc(-n2c(SCC(=O)N3CCOCC3)nc3ccccc3c2=O)cc1 | i | i | i | i | i | / | /
CCOC(=O)c1c(NC(=O)COC(=O)c2ccc(O)cc2)sc(C(=O)NC)c1C | i | i | i | i | i | / | /
CC(CCc1ccccc1)NC(=O)c1cccs1 (configuration not stated) | i | i | i | i | i | / | /
Cc1ccc(N2CCN(C(=O)c3cc(COc4c(C)cccc4C)on3)CC2)c(C)c1 | -7.67* | i | i | i | i | 70.0* | 31.8*
S=C(Nc1ccccc1)Nc1ccc(Cl)cc1Cl | i | i | i | i | i | / | /
COc1ccccc1CC(=O)Nc1ccc(Cl)cc1C(=O)O | i | i | i | i | i | / | /
CCN(CC)CC#CCOC(c1ccccc1)c1ccccc1 | -9.21* | i | i | i | i | 88.0* | 56.8*
O=C(NCc1cccc(Cl)c1)c1cc(=O)[nH]c2ccccc12 | i | i | i | i | i | / | /
CN1CCN(NC(=O)c2cc(S(=O)(=O)N3CCOCC3)c(Cl)cc2Cl)CC1 | i | i | i | i | i | / | /
CN(CC(=O)Nc1ccc(C#N)cc1)Cc1ccc(Cl)c(Cl)c1 | -8.65* | i | i | i | i | 91.5* | 95.3*
O=C(CCNC(=O)c1ccccc1)NCCc1ccc(Cl)cc1 | i | i | i | i | i | / | /
CS(=O)(=O)c1ccc2nc(NC(=O)c3ccc(Cn4cc(Br)cn4)o3)sc2c1 | -8.81* | i | i | i | i | 63.0* | 0.0
CC(C)Nc1nnc(SCC(=O)Nc2ccc3c(c2)C(=O)c2ccccc2C3=O)s1 | -10.6* | i | i | i | i | 88.0* | 44.8*
CC1(C)CC2CC(C)(CN2S(=O)(=O)c2ccc(C(=O)Nc3cccc(S(=O)(=O)N4CCOCC4)c3)cc2)C1 (configuration not stated) | i | i | i | i | i | / | /
Cc1cc(NC(=O)c2cnn3c(C(F)(F)F)cc(-c4ccccc4)nc23)no1 | -10.2* | i | i | i | i | 93.5* | 74.3*
SMILES | RGS4 pot | RGS4 block | MrgX1 agonist | MrgX1 antag | MrgX1 PAM | RGS4 activ val | M3R Ca counter
O=C(O)CSCC(=O)Nc1ccc(-c2nc3ccccc3s2)cc1 | i | i | i | i | i | / | /
COc1ccc(C(CNC(=O)c2ccc(Cl)c(NC(=O)c3cccs3)c2)N2CCCC2)cc1 (configuration not stated) | -12.5* | i | i | i | i | 89.0* | 52.3*
CC(=O)/C(=N/Nc1ccccc1[N+](=O)[O-])N1CCCc2ccccc21 | -11* | i | i | i | i | 93.0* | 89.3*
CCOC(=O)c1c(NC(=O)/C=C/C(=O)O)sc(C)c1-c1ccc(C(C)(C)C)cc1 | -11.7* | i | i | -5.17* | i | 92.5* | 89.8*
CN(C)CC#CCOC(c1ccccc1)c1ccccc1 | -8.93* | i | i | i | i | 92.5* | 71.8*
Cc1ncc(CO)c2c1Oc1nc(-c3ccccc3)nc(SCC(=O)N3CCOCC3)c1C2 | i | i | i | i | i | / | /
CCOc1cc(-c2sc(Nc3ccccc3)n[n+]2C)ccc1OC | i | i | i | i | i | / | /
CCOC(=O)c1ccc(Nc2cc(C)nc(C)c2C(=O)OCC)cc1 | -8.42* | i | i | i | i | 57.5* | 83.8*
CCOC(=O)c1cc2sccc2n1CCCN1C(=O)c2ccccc2C1=O | -7.93* | i | i | i | i | 73.0* | 83.8*
OC(C#CCCN1CCCCC1)(c1ccccc1)C1CCCCC1 (configuration not stated) | -8.97* | i | i | i | i | 91.5* | 95.8*
O=C(Nc1cccnc1)c1cc(-c2ccc(Br)cc2)nc2ccccc12 | -13.3* | i | i | i | i | 91.5* | 75.8*
O=C(Nc1cccc(S(=O)(=O)NC2=NCCC2)c1)c1cc(-c2ccco2)nc2ccccc12 | i | i | i | i | i | / | /
COc1ccccc1C(O)P(=O)(OCC(C)C)c1ccc(N(C)C)cc1 (configuration not stated) | i | i | i | i | i | / | /
COCCn1c(=O)[nH]c(=O)c2c1nc(-c1ccc(-c3ccc(Cl)cc3[N+](=O)[O-])o1)n2Cc1ccccc1 | i | i | i | i | i | / | /
Cc1cc(C(=O)NC(C)CCc2ccccc2)ccc1[N+](=O)[O-] (configuration not stated) | i | i | i | i | i | / | /
CN1CCN(CC(=O)Nc2c(C(=O)c3ccccc3)oc3ccccc23)CC1 | -9.96* | i | i | i | i | 70.0* | 26.8*
CCOC(=O)[C@@H]1[C@H]2COc3ccc(Br)cc3[C@@H]2N2C(=O)N(c3cccc(F)c3)C(=O)[C@@]12C | i | i | i | i | i | / | /
Cc1cc(=O)oc2cc(OCC(=O)NC3CCCCC3)ccc12 | i | i | i | i | i | / | /
